Source: ChEMBL document CHEMBL1124167, “Syntheses and gastric acid antisecretory properties of the H2-receptor antagonist. N-[3-[3-(1-piperidinylmethyl)phenoxy]propyl]thieno[3,4-d]isot hiazol-3-amine 1,1-dioxide and related derivatives” (J Med Chem, 1988)
Activity calls are given as the source filed them. The calls are words filed in the database; no cut-off is given here.

How the values were obtained:
[1] = system: Rattus norvegicus; assay: In vivo inhibitory activity against basal acid secretion in pylorus-ligated rat was determined at a dose of 4 mg/kg; assay type: functional
Procedure, shortened: (§1)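 Male SD/CD rats (190–260 g), fasted 24 h with water, groups of 10. Pylorus ligated under methohexital (40 mg/kg). Drug in 0.25% aqueous methylcellulose given intraduodenally (1 mL/kg) right after ligation. Killed 4 h later. Gastric juice volume × acid concentration (titration to pH 7.0 with 0.1 N NaOH) gives total acid output, expressed as percent inhibition vs vehicle controls.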

[2] = system: Rattus norvegicus; assay: In vivo inhibitory activity against basal acid secretion in pylorus-ligated rat was determined at a dose of 4 mg/kg; Inactive
[3] = system: Rattus norvegicus; assay: In vivo inhibitory activity against basal acid secretion in pylorus-ligated rat was determined at a dose of 8 mg/kg; assay type: functional; procedure, shortened: as §1
[4] = species on record: Canis familiaris; assay: Efficacy against histamine stimulation was determined in dog; assay type: functional; conditions: Canis lupus familiaris
Procedure, shortened: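 Gastric pouch dogs fasted 18 h with water, baseline from two 15-min samples. Drug in 0.9% saline given by oral gavage 30 min before histamine diphosphate (64 μg/kg base, sc). Samples collected at 15-min intervals and acid titrated to pH 7.0 with 0.1 N NaOH. Total acid output summed over 1 h, percent inhibition vs the same dog's saline run, runs ≥3 days apart.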

Row | SMILES | Total acid output [1] | Total acid output [3] | also measured
1 | N=C(N)Nc1nc(CSCCNC2=NS(=O)(=O)c3cscc32)cs1 | 83% |  | 
2 | CCCN(CCC)Cc1cccc(OCCCNC2=NS(=O)(=O)c3cscc32)c1.Cl | 16% |  | 
3 | O=Cc1cccc(OCCCNC2=NS(=O)(=O)c3cscc32)c1 | 89% |  | Activity [2]: inactive
4 | O=S1(=O)N=C(NCCCOc2ccc(CN3CCCCC3)cc2)c2cscc21 |  | 21% | 
5 | Cl.O=S1(=O)N=C(NCCCOc2cccc(CN3CCCC3)c2)c2cscc21 | 19% |  | 
6 | CN/C(=C\[N+](=O)[O-])NCCSCc1ccc(CN(C)C)o1 [RANITIDINE] |  |  | ED50 [4]: 0.93 mg/kg
7 | NS(=O)(=O)c1cscc1C(=O)NCCCOc1cccc(C=O)c1 |  | 94% | 
8 | O=C(c1cccc(OCCCNC2=NS(=O)(=O)c3cscc32)c1)N1CCCCC1 |  | 94% | 
9 | O=S1(=O)N=C(NCCCOc2cccc(CN3CCCCC3)c2)c2cscc21 |  | 16% | ED50 [4]: 0.35 mg/kg
10 | Cl.NS(=O)(=O)c1cscc1C(=O)NCCCOc1cccc(CN2CCCCC2)c1.O |  | 36% | 
11 | Cc1[nH]cnc1CSCCNC1=NS(=O)(=O)c2cscc21 |  | 87% | 
12 | O=S1(=O)N=C(NCCCOc2cccc(CN3CC=CCC3)c2)c2cscc21 | 18% |  | 
13 | O=S1(=O)N=C(NCCCOc2cccc(CN3CCCCC3)c2)c2sccc21 |  | 12% | 
